Bioassay records from PubChem BioAssay.
Hits are enriched below; roughly 2.7% of the tested compounds scored in any of these assays.
MC4R barr agon: activates human MC4R beta-arrestin recruitment; activation, % at 8.9 µM; P32245; U2OS MC4R beta-arrestin complementation, luminescence; percent of melanotan II response, DMSO zero; 360,000 compounds, 0.98% hits;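 active means activation above a per-plate cutoff, the mean activation of sample wells on that plate plus 3 SD, cut at about 8% in these data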
Target sequence (P32245 whole entry, looked up): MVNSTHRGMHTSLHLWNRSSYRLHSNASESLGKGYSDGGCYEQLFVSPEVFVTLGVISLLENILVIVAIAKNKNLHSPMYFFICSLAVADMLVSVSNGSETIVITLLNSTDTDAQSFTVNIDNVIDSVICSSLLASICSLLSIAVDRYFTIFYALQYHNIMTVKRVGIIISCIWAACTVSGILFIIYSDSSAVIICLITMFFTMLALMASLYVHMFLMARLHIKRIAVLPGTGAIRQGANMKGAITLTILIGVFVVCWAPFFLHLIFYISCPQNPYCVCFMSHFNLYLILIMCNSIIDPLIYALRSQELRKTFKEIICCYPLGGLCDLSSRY
Hep lipid drop: modulators of hepatic lipid droplet formation; 240,000 compounds, 0.4% hits; AML12 mouse hepatocytes, oleate lipid droplets, BODIPY imaging; inhibition, % at 6.5 µM; AID 1656;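 active means lipid droplet intensity inhibited by at least 50%, with more than 500 cells counted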
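Assay system: AML12 mouse liver cells | Compound dosing: One dose, 6.5 µM compound | Read-out basis: Droplet intensity reduction, % inhibition | Measured by: Fluorescence imaging, 20x objective, two fields per well | Schedule: Overnight treatment with compound plus oleate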
PREPL inh: inhibits the human prolyl oligopeptidase-like enzyme | Q4J6C6 | recombinant PREPL, fluorescence polarization activity-based probe | 320,000 compounds, 0.68% hits | inhibition, % at 5.96 µM | AID 2751; in the data active means inhibition above about 43%;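 further: 0% = enzyme with DMSO and 100% = wells lacking enzyme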
MC4R antagonist: blocks human MC4R cAMP signaling; MC4R-expressing cells, MTII-stimulated cAMP, LANCE TR-FRET; inhibition, % at 6.5 µM; 360,000 compounds, 0.48% hits; AID 540295;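 active means inhibition above its plate's cutoff, the mean of tested wells on that plate plus 3 SD, cut at about 29% in these data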;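 further: 0% = Melanotan II alone and 100% = Melanotan II plus saturating MCL0020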
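Assay system: U2OS-MC4R stable cell line; Also added: Melanotan II; Technique: Eu-cAMP/anti-cAMP TR-FRET, emission 671 nm; Times: 30-min compound, 1-h challenge, 1-h detection, room temperature.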
NTR1 agonist: NTR1 (human) agonism; NTR1-U2OS beta-arrestin-GFP spot imaging, agonist mode; 330,000 compounds, 0.17% hits; activation, % at 20 µM; P30989;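 active means activation at or above 40% of the spot to cytoplasm intensity ratio, with at least 20 cells analyzed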;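 further: 0% = DMSO without peptide and 100% = 100 nM NTR1 peptide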
m5-HT2A agonist: agonists of mouse serotonin 5-HT2A receptor (HTR2A); P35363; CHO-K1 mHTR2A beta-arrestin complementation, luminescence; percent of 30 µM serotonin response; activation, % at 7.6 µM; 360,000 compounds, 0.66% hits;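 active means activation above a run cutoff, the mean activation of all tested compounds plus 3 SD, cut at about 14% in these data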;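 further: 0% = plate median of compound wells and 100% = 30 µM serotonin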
OPRM1 ag: activates human mu opioid receptor in HTR2A counterscreen. shares compounds with m5-HT2A agonist. U2OS OPRM1 beta-arrestin PathHunter, luminescence; DMSO 0%, DAMGO 9.3 µM 100%. activation, % at 9.3 µM. 2,300 compounds, 5.3% hits. AID 624380;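 active means mean activation above the mean of DMSO-only wells plus 3 SD, cut at about 0.5% in these data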
HTR2A ag conf: mouse HTR2A agonism confirmed. shares compounds with m5-HT2A agonist. CHO-K1 PathHunter beta-arrestin recruitment, luminescence; DMSO 0%, 30 µM serotonin 100%. activation, % at 7.6 µM. 2,300 compounds, 19% hits. AID 624381;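 active means mean activation across triplicates above the hit threshold derived in the original primary screen, cut at about 15% in these data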
An asterisk follows results filed as active; nt = no result shown.

SMILES	MC4R barr agon	Hep lipid drop	PREPL inh	MC4R antagonist	NTR1 agonist	m5-HT2A agonist	OPRM1 ag	HTR2A ag conf
Cc1cccc(N2CCN(C(=O)c3cc4ccccc4oc3=O)CC2)c1C	-1	3	8	1	5	16*	0	-5
CCCCCCn1cc(CN2CC(N3CCCCC3)CS2(=O)=O)nn1 (stereo unspecified)	nt	nt	nt	nt	nt	16*	0	-2
CC(=O)c1cc(Cl)ccc1OC(=O)c1ccco1	-1	11	8	2	0	6	nt	nt
O=C(Nc1ccn(CCCN2CCN(c3ncccn3)CC2)c(=O)n1)OCc1ccccc1	-2	nt	nt	6	nt	25*	0	29*
O=C(NC(=O)N1CCN(c2cccc(Cl)c2)CC1)c1ccccc1	0	-11	13	3	1	15*	0	4
O=C(NC1=NCCS1)c1ccc(Cl)c(S(=O)(=O)N2CCCCC2)c1	-3	15	-3	3	0	-1	nt	nt
CC1CCN(S(=O)(=O)c2ccc3c(c2)N(CC(=O)NCCCN2C(C)CCCC2C)C(=O)CO3)CC1 (stereo unspecified)	-3	27	15	0	0	1	nt	nt
CCN(CC)C(=O)Nc1ccc(Br)cc1	-1	3	4	-5	1	23*	-1	-3
CCc1nc2c(OCC(=O)c3ccc(F)cc3)cccn2c1N(C)C(=O)C(C)C	-1	nt	nt	7	nt	24*	0	-5
CC(C)NC(=O)C1(C)CN(S(C)(=O)=O)CC(=O)N1C1CCN(Cc2ccccc2)CC1 (stereo unspecified)	nt	nt	nt	nt	nt	27*	0	-2
CCOc1ccc2nc(N(CCN(C)C)C(=O)/C=C/c3cccs3)sc2c1	-2	5	7	-5	1	-8	nt	nt
S=C(NC1CCCCC1)N1CCN(Cc2ccccc2Cl)CC1	0	4	6	26	0	17*	0	1
O=C(NC1=NCCS1)c1ccccc1	1	nt	-2	14	0	2	nt	nt
O=C(Nc1ccnn1C1CCN(C(=O)c2cc(Cl)ccc2F)CC1)C1CCOC1 (stereo unspecified)	-2	5	-2	3	-1	-5	nt	nt
COc1ccccc1NC(=O)CN1CCN(c2ccccn2)CC1	-1	-10	9	-1	1	16*	0	37*
Cc1nnc(SCC(=O)c2ccc([N+](=O)[O-])cc2)s1	-5	-9	23	16	-1	15*	0.5*	-2
CCCCCC(=O)Nc1ccc(C(=O)CN2C(=O)NC3(CCCCCC3)C2=O)cc1	-1	nt	-3	2	2	4	nt	nt
CCCNCC1C(Oc2ccc(Cl)cc2Cl)C(=O)N1c1cccc(C)c1C (stereo unspecified)	3	2	-10	10	2	17*	0	8
O=C(COc1ccccc1C(=O)O)Nc1cccc2ccccc12	-1	nt	12	11	-2	16*	0	-2
O=C(CSc1nnc(-c2cccs2)n1C1CC1)NCC1CCCO1 (stereo unspecified)	-1	nt	13	5	2	4	nt	nt
COc1cc2c(cc1OC)CN(C(=O)C(C)(C)C)CC2	-1	nt	-3	12	3	17*	-1	-4
